# Source: ChEMBL document CHEMBL1800034, “A synthetic 7,8-dihydroxyflavone derivative promotes neurogenesis and exhibits potent antidepressant effect” (J Med Chem, 2010)
# Activity calls are given as the source filed them. The rule behind the calls is not given here.
# Tests used:
# [1] = molecular target: BDNF/NT-3 growth factors receptor (Rattus norvegicus) (UniProt Q63604); test: Agonist activity at TrkB in E17 rat primary cortical neurons assessed as TrkB phosphorylation at 817 at 500 nM after 15 mins by immunoblotting; format: functional, cell-based; conditions: Cerebral cortex neuron
# Chain of BDNF/NT-3 growth factors receptor (Rattus norvegicus) (Q63604 whole entry): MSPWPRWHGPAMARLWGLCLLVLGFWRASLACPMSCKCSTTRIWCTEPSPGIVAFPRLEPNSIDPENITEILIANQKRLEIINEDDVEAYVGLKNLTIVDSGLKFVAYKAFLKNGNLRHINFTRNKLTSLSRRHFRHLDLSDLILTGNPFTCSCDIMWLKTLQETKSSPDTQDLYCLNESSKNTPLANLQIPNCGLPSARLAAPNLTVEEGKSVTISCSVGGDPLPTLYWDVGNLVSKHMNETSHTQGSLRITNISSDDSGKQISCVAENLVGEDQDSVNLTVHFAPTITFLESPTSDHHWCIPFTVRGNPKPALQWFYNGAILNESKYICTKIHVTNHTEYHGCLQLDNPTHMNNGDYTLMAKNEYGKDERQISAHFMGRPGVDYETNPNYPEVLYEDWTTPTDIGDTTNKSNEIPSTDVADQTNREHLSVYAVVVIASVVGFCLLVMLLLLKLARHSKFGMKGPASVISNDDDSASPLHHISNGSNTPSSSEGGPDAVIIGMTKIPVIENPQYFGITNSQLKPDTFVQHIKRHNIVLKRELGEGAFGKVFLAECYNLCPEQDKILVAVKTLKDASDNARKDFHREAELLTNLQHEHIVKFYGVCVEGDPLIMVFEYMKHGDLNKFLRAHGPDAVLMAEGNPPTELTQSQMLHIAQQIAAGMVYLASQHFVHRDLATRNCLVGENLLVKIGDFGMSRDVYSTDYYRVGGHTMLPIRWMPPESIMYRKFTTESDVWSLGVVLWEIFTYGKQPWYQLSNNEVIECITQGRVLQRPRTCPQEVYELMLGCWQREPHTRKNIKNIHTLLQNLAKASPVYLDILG
# In short: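 Rat cortical neurons from E17 embryos, 13 DIV, were treated with 500 nM compound for 15 min. Lysates were run on 10% SDS-PAGE and immunoblotted with p-TrkB Y817 antibody at 1:20,000–40,000.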
# [2] = molecular target: BDNF/NT-3 growth factors receptor (Rattus norvegicus) (UniProt Q63604); test: Agonist activity at TrkB in E17 rat primary cortical neurons assessed as AKT phosphorylation at Ser 473 at 500 nM after 15 mins by ELISA relative to control; format: functional, cell-based; conditions: Cerebral cortex neuron
# [3] = molecular target: BDNF/NT-3 growth factors receptor (Rattus norvegicus) (UniProt Q63604); test: Agonist activity at TrkB in E17 rat primary cortical neurons by immunoblotting; format: functional, cell-based; conditions: Cerebral cortex neuron
# [4] = molecular target: BDNF/NT-3 growth factors receptor (Rattus norvegicus) (UniProt Q63604); test: Agonist activity at TrkB in E17 rat primary cortical neurons assessed as AKT phosphorylation at Ser 473 at 500 nM after 15 mins by ELISA; format: functional, cell-based; conditions: Cerebral cortex neuron
# [5] = molecular target: BDNF/NT-3 growth factors receptor (Rattus norvegicus) (UniProt Q63604); test: Agonist activity at TrkB in E17 rat primary rat cortical neurons assessed as AKT phosphorylation at Ser 473 at 500 nM after 15 mins by ELISA; format: functional
# Mus musculus [6] = test: Induction of neurogenesis in C57BL/6J mouse hippocampus dentate gyrus assessed as progenitor cell proliferation at 5 mg/kg, po administered for 21 days by DAPI and BrdU staining based fluorescence microscopy; format: functional, organism-based; parameters: dose 5 mg/kg
# In short: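 Adult male C57BL/6J mice were gavaged at 5 mg/kg for 21 days and then given BrdU at 50 mg/kg i.p. Mice were perfused with 4% paraformaldehyde 2 h later. Paraffin sections had citrate antigen retrieval and 2 N HCl treatment, then were stained with anti-BrdU-FITC at 4 °C for 16 h and with DAPI. BrdU-positive cells in the dentate gyrus were counted by fluorescence microscopy.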
# Mus musculus [7] = test: Toxicity in C57BL/6J mouse assessed as pathological changes in liver at 5 mg/kg, po for 3 weeks; format: organism-based; parameters: dose 5 mg/kg, route oral; conditions: in vivo, 504 h
# In short: (§1)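 Mice were dosed orally at 5 mg/kg for 3 weeks, with saline-treated controls. Major organs were examined for pathological changes, and a complete blood count was done.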
# [8] = Cytotoxicity at E17 rat primary cortical neurons assessed as cell death at 5 uM by LDH assay; format: cell-based; conditions: cerebral cortex neuron
# Mus musculus [9] = test: Toxicity in C57BL/6J mouse assessed as affect on complete blood count analysis at 5 mg/kg, po for 3 weeks; format: organism-based; parameters: dose 5 mg/kg, route oral; conditions: in vivo, 504 h; in short: as §1
# Mus musculus [10] = test: Toxicity in C57BL/6J mouse assessed as pathological changes in brain cortex at 5 mg/kg, po for 3 weeks; format: organism-based; parameters: dose 5 mg/kg, route oral; conditions: in vivo, 504 h; in short: as §1
# Mus musculus [11] = test: Antidepressant activity in TrkB F616A knock in mouse assessed as reduction of immobility time at 5 mg/kg, po administered for 21 days by forced swim test assay in presence of TrkB F616A inhibitor 1NMPP1; format: functional, organism-based; parameters: dose 5 mg/kg
# Mus musculus [12] = test: Neuroprotective activity in TrkB F616A knock in mouse assessed as inhibition of kainic acid-induced caspase 3 activation in brain homogenates at 5 mg/kg, po administered 4 hrs prior to kainic acid challenge measured after 4 days by immunoblotting in presence of TrkB F616A inhibitor 1NMPP1; format: functional, organism-based; parameters: dose 5 mg/kg
# In short: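 TrkB F616A knock-in mice, 2–3 months old, were given 1NMPP1 at 25 µM in drinking water one day beforehand. They were then gavaged with compound at 5 mg/kg, followed 4 h later by kainic acid at 20 mg/kg. Brains were taken 4 days later, homogenized and ultracentrifuged. 40 µg of supernatant was immunoblotted.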
# Mus musculus [13] = test: Neuroprotective activity in po dosed C57BL/6J mouse assessed as TrkB phosphorylation in brain by titration assay; format: functional, organism-based
# Mus musculus [14] = test: Toxicity in C57BL/6J mouse assessed as pathological changes in kidney at 5 mg/kg, po for 3 weeks; format: organism-based; parameters: dose 5 mg/kg, route oral; conditions: in vivo, 504 h; in short: as §1
# [15] = molecular target: BDNF/NT-3 growth factors receptor (Rattus norvegicus) (UniProt Q63604); test: Agonist activity at TrkB in E17 rat primary rat cortical neurons assessed as AKT phosphorylation at Ser 473 at 10 nM after 15 mins by titration assay; format: functional
# In short: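 Primary cortical neurons were incubated with graded concentrations, starting at 10 nM, for 15 min. Phospho-Akt Ser473 was measured by sandwich ELISA on 20 µg of lysate. Data come from 2 replicated experiment sets, given as mean ± SEM. Comparisons used one-way ANOVA against control and Student's t-test between compounds.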
# Mus musculus [16] = test: Agonist activity at TrkB in C57BL/6J mouse brain assessed as TrkB 706 phosphorylation at 1 mg/kg, po at 1 to 2 hrs by immunoblotting; format: functional, organism-based; parameters: dose 1 mg/kg
# In short: (§2)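 C57BL/6J mice got a single oral dose of 1 mg/kg. Brains were collected at several time points, about 1 to 16 h after dosing. Lysates were immunoblotted for TrkB phosphorylation and for downstream Akt and MAPK phosphorylation.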
# Mus musculus [17] = test: Agonist activity at TrkB in C57BL/6J mouse brain lysate assessed as TrkB phosphorylation at Y817 at 5 mg/kg, po administered for 21 days by immunoblotting; format: functional, organism-based; parameters: dose 5 mg/kg
# In short: (§3)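 Adult male C57BL/6J mice, 8 per group, dosed orally by gavage once daily for 21 days; saline was the vehicle. Brain lysates were immunoblotted with anti-p-TrkA 794 and anti-p-TrkB 817.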
# Mus musculus [18] = test: Agonist activity at TrkB in C57BL/6J mouse brain assessed as TrkB 706 phosphorylation at 1 mg/kg, po at 1 hr by immunoblotting; format: functional, organism-based; parameters: dose 1 mg/kg; in short: as §2
# HEK293 [19] = test: Cytotoxicity against human HEK293 cells assessed as cell death at 50 to 50000 nM after 24 hrs by LDH assay; format: cell-based; conditions: hek293, 24 h, 50 µM
# Mus musculus [20] = test: Antidepressant activity in C57BL/6J mouse assessed as decrease in immobility at 5 mg/kg, po administered for 21 days measured last 4 mins of total 6 mins observation time by forced swim test; format: functional, organism-based; parameters: dose 5 mg/kg
# In short: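 Male C57BL/6J mice, 2–3 months old, were gavaged with saline or compound at 5 mg/kg for 21 days. Mice were acclimated to the test room for 2 days. There was no pre-swim. Each mouse swam for 6 min in a 16 cm cylinder of water 14 cm deep at 24 °C. Immobility was scored blind over the last 4 min; mean ± SEM, ANOVA.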
# HEK293 [21] = test: Cytotoxicity against human HEK293 cells assessed as inhibition of cell proliferation at up to 50 uM by MTT assay; format: cell-based
# [22] = molecular target: BDNF/NT-3 growth factors receptor (Rattus norvegicus) (UniProt Q63604); test: Agonist activity at TrkB in E16 rat embryonic cortical neurons assessed as inhibition of glutamate-induced caspase 3 activation at 10 nM after 30 mins followed by 16 hrs of 50 uM glutamate-challenge by ELISA; format: functional
# In short: (§4)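 Cortical neurons from E16 rat embryos were pretreated with the indicated compound concentrations for 30 min. They were then challenged with 50 µM glutamate for 16 h. Active caspase-3 in the lysates was measured by ELISA.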
# Mus musculus [23] = test: Toxicity in C57BL/6J mouse assessed as pathological changes in lungs at 5 mg/kg, po for 3 weeks; format: organism-based; parameters: dose 5 mg/kg, route oral; conditions: in vivo, 504 h; in short: as §1
# Mus musculus [24] = test: Toxicity in C57BL/6J mouse assessed as pathological changes in spleen at 5 mg/kg, po for 3 weeks; format: organism-based; parameters: dose 5 mg/kg, route oral; conditions: in vivo, 504 h; in short: as §1
# Mus musculus [25] = test: Agonist activity at TrkA in C57BL/6J mouse brain lysate assessed as TrkA phosphorylation at Y794 at 5 mg/kg, po administered for 21 days by immunoblotting; format: functional, organism-based; parameters: dose 5 mg/kg; in short: as §3
# [26] = molecular target: BDNF/NT-3 growth factors receptor (Rattus norvegicus) (UniProt Q63604); test: Agonist activity at TrkB in E16 rat embryonic cortical neurons assessed as inhibition of glutamate-induced caspase 3 activation at 50 to 500 nM after 30 mins followed by 16 hrs of 50 uM glutamate-challenge by ELISA; format: functional; in short: as §4
# Mus musculus [27] = test: Neuroprotective activity in C57BL/6J mouse assessed as inhibition of kainic acid-induced caspase 3 activation in hippocampus region at 5 mg/kg, po administered 2 to 8 hrs prior to kainic acid challenge measured after 4 hrs by immunoblotting; format: functional, organism-based; parameters: dose 5 mg/kg
# Mus musculus [28] = test: Toxicity in C57BL/6J mouse assessed as pathological changes in heart at 5 mg/kg, po for 3 weeks; format: organism-based; parameters: dose 5 mg/kg, route oral; conditions: in vivo, 504 h; in short: as §1
# Mus musculus [29] = test: Toxicity in C57BL/6J mouse assessed as pathological changes in testis at 5 mg/kg, po for 3 weeks; format: organism-based; parameters: dose 5 mg/kg, route oral; conditions: in vivo, 504 h; in short: as §1
# Mus musculus [30] = test: Toxicity in C57BL/6J mouse assessed as pathological changes in intestine at 5 mg/kg, po for 3 weeks; format: organism-based; parameters: dose 5 mg/kg, route oral; conditions: in vivo, 504 h; in short: as §1
# Mus musculus [31] = test: Toxicity in C57BL/6J mouse assessed as pathological changes in hippocampus at 5 mg/kg, po for 3 weeks; format: organism-based; parameters: dose 5 mg/kg, route oral; conditions: in vivo, 504 h; in short: as §1
# Mus musculus [32] = test: Toxicity in C57BL/6J mouse assessed as pathological changes in muscle at 5 mg/kg, po for 3 weeks; format: organism-based, Muscle tissue; parameters: dose 5 mg/kg, route oral; conditions: in vivo, 504 h; in short: as §1
# Mus musculus [33] = test: Neuroprotective activity in C57BL/6J mouse assessed as inhibition of kainic acid-induced caspase 3 activation in hippocampus region at 5 mg/kg, po administered 2 to 8 hrs prior to kainic acid challenge measured after 8 hrs by immunoblotting; format: functional, organism-based; parameters: dose 5 mg/kg
# [34] = molecular target: BDNF/NT-3 growth factors receptor (Rattus norvegicus) (UniProt Q63604); test: […] in E17 rat primary cortical neurons at 500 nM after 15 mins by immunoblotting; conditions: Cerebral cortex neuron
# In short: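 Primary cortical neurons from E17 rat embryos, 13 DIV, exposed to compound at 500 nM for 15 min. Lysates resolved on 10% SDS-PAGE and immunoblotted for phospho-TrkB (p-TrkB Y817 antibody, 1:20,000–40,000) alongside other signalling antibodies.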
# Mus musculus [35] = test: Neuroprotective activity in C57BL/6J mouse assessed as inhibition of kainic acid-induced caspase 3 activation in hippocampus region at 5 mg/kg, po administered 2 to 8 hrs prior to kainic acid challenge measured after 2 hrs by immunoblotting; format: functional, organism-based; parameters: dose 5 mg/kg
# In short: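 C57BL/6J mice dosed orally by gavage at 5 mg/kg. Kainic acid 20 mg/kg i.p. given at 0, 2 or 6 h after dosing. Mice killed 2 h after kainic acid; hippocampal lysates immunoblotted with anti-p-TrkB and anti-active caspase-3.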
smiles,measurement,setting,value
O=c1cc(-c2cccc(O)c2)oc2c(O)c(O)ccc12,Activity,[1],Active
same,fold change (FC),[2],2
COc1ccc2c(=O)cc(-c3ccccc3)oc2c1O,Activity,[3],Active
same,Activity,[1],Active
same,Activity,[4],Active
O=c1cc(-c2ccc(F)cc2)[nH]c2c(O)c(O)ccc12,Activity,[5],inactive
"O=c1cc(-c2ccccc2)oc2c(O)c(O)ccc12 [7,8-DIHYDROXYFLAVONE]",Activity,Mus musculus [6],Active
same,Activity,Mus musculus [7],Non-toxic
same,Activity,[8],Non-toxic
same,Activity,Mus musculus [9],Non-toxic
same,Activity,Mus musculus [10],Non-toxic
same,Activity,Mus musculus [11],inactive
same,inhibition,Mus musculus [12],inactive
same,Activity,Mus musculus [13],Dose-dependent effect
same,Activity,Mus musculus [14],Non-toxic
same,Activity,[15],Active
same,Activity,Mus musculus [16],Active
same,Activity,Mus musculus [17],Active
same,Activity,Mus musculus [18],Active
same,Activity,HEK293 [19],Non-toxic
same,Activity,[1],Active
same,Activity,Mus musculus [20],Active
same,Activity,HEK293 [21],Non-toxic
same,inhibition,[22],Active
same,Activity,Mus musculus [23],Non-toxic
same,Activity,Mus musculus [24],Non-toxic
same,Activity,Mus musculus [25],inactive
same,Activity,[26],Active
same,inhibition,Mus musculus [27],Active
same,Activity,Mus musculus [28],Non-toxic
same,Activity,Mus musculus [29],Non-toxic
same,Activity,Mus musculus [30],Non-toxic
same,Activity,Mus musculus [31],Non-toxic
same,Activity,Mus musculus [32],Non-toxic
same,inhibition,Mus musculus [33],Active
O=c1c(O)c(-c2ccc(O)c(O)c2)oc2c(O)c(O)cc(O)c12,inhibition,[34],Active
COc1ccc2c(=O)cc(-c3ccccc3)oc2c1OC,Activity,[3],Active
same,Activity,[4],inactive
O=c1cc(-c2ccccc2)[nH]c2c(O)c(O)ccc12,Activity,[5],inactive
C=C(C)[C@H]1CN[C@H](C(=O)O)[C@H]1CC(=O)O,inhibition,Mus musculus [35],Active
O=c1cc(-c2cncnc2)oc2c(O)c(O)ccc12,Activity,[5],Active
